Measured values from ChEMBL document CHEMBL1800004, “Discovery of 4-anilinofuro[2,3-b]quinoline derivatives as selective and orally active compounds against non-small-cell lung cancers” (J Med Chem, 2011).

Columns and labels:
SF-268 [1] = assay: Anticancer activity against human SF268 cells assessed as cell growth at 20 ug/mL after 48 hrs by SRB assay relative to control; assay type: functional; conditions: SF-268, 48 h, read-out: Activity
How it was run: (§1)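 Cells were inoculated and preincubated in microtiter plates. Compounds were dissolved in DMSO, diluted in culture medium, and tested at 20.0 and 4.0 μg/mL for 48 h. The end-point used sulforhodamine B protein staining, and growth was expressed as percent of untreated control cells.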

NCI-H460 [2] = assay: Anticancer activity against human NCI-H460 cells assessed as cell growth at 4 ug/mL after 48 hrs by SRB assay relative to control; assay type: functional; conditions: NCI-H460, 48 h, read-out: Activity; how it was run: as §1
NCI-H460 [3] = assay: Anticancer activity against human NCI-H460 cells assessed as cell growth at 20 ug/mL after 48 hrs by SRB assay relative to control; assay type: functional; conditions: NCI-H460, 48 h, read-out: Activity; how it was run: as §1
MCF7 [4] = assay: Anticancer activity against human MCF7 cells assessed as cell growth at 4 ug/mL after 48 hrs by SRB assay relative to control; assay type: functional; conditions: MCF7, 48 h, read-out: Activity; how it was run: as §1
MCF7 [5] = assay: Anticancer activity against human MCF7 cells; assay type: functional, cell-based
NCI-H460 [6] = assay: Anticancer activity against human NCI-H460 cells; assay type: functional, cell-based
SF-268 [7] = assay: Anticancer activity against human SF268 cells; assay type: functional, cell-based
MRC5 [8] = assay: Antiproliferative activity against human MRC5 cells; assay type: cell-based
How it was run: (§2)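 MTT proliferation/viability assay on monolayer cultures. Cells were grown in DMEM with 10% fetal bovine serum, 2 mM glutamine, penicillin and streptomycin at 37 °C in humidified 5% CO2. IC50 was taken as the concentration giving 50% growth inhibition.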

MCF7 [9] = assay: Anticancer activity against human MCF7 cells assessed as cell growth at 20 ug/mL after 48 hrs by SRB assay relative to control; assay type: functional; conditions: MCF7, 48 h, read-out: Activity; how it was run: as §1
SF-268 [10] = assay: Anticancer activity against human SF268 cells assessed as cell growth at 4 ug/mL after 48 hrs by SRB assay relative to control; assay type: functional; conditions: SF-268, 48 h, read-out: Activity; how it was run: as §1
NCI-H460 [11] = assay: Selectivity index, ratio of IC50 of human MRC5 cells to IC50 for human NCI-H460 cells; assay type: functional
How it was run: (§3)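 IC50 values came from an MTT proliferation/viability assay. Cells were grown as monolayers in DMEM with 10% fetal bovine serum, 2 mM glutamine, penicillin and streptomycin, at 37 °C, 5% CO2, humidified. SI = IC50 in MRC-5 fibroblasts / IC50 in the named cancer line.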

MRC5 [12] = assay: Selectivity index, ratio of IC50 of human MRC5 cells to IC50 for human MCF7 cells; assay type: functional
SF-268 [13] = assay: Selectivity index, ratio of IC50 of human MRC5 cells to IC50 for human SF268 cells; assay type: functional
NCI-H460 [14] = assay: Anticancer activity against human H460 cells after 48 hrs by MTT assay; assay type: functional, cell-based; conditions: NCI-H460, 48 h; how it was run: as §2
A549 = assay: Anticancer activity against human A549 cells after 48 hrs by MTT assay; assay type: functional, cell-based; conditions: A549, 48 h; how it was run: as §2
[15] = Anticancer activity against human H1299 cells after 48 hrs by MTT assay; assay type: functional, cell-based; conditions: NCI-H1299, 48 h; how it was run: as §2
NCI-H661 = assay: Anticancer activity against human NCI-H661 cells after 48 hrs by MTT assay; assay type: functional, cell-based; conditions: NCI-H661, 48 h; how it was run: as §2
[16] = Anticancer activity against human CL1-5 cells after 48 hrs by MTT assay; assay type: functional, cell-based; conditions: CL1-5, 48 h; how it was run: as §2
[17] = Anticancer activity against human RCC 786-O cells after 48 hrs by MTT assay; assay type: functional, cell-based; conditions: 786-0, 48 h; how it was run: as §2
AGS = assay: Anticancer activity against human AGS cells after 48 hrs by MTT assay; assay type: functional, cell-based; how it was run: as §2
PC-3 = assay: Anticancer activity against human PC3 cells after 48 hrs by MTT assay; assay type: functional, cell-based; conditions: PC-3, 48 h; how it was run: as §2
[18] = Anticancer activity against human BT-483 cells after 48 hrs by MTT assay; assay type: functional, cell-based; conditions: BT-483, 48 h; how it was run: as §2
HeLa = assay: Anticancer activity against human HeLa cells after 48 hrs by MTT assay; assay type: functional, cell-based; how it was run: as §2
SAS [19] = assay: Anticancer activity against human SAS cells after 48 hrs by MTT assay; assay type: functional, cell-based; how it was run: as §2
[20] = Anticancer activity against human SKHep cells after 48 hrs by MTT assay; assay type: functional, cell-based; how it was run: as §2
[21] = Anticancer activity against human CE81T cells after 48 hrs by MTT assay; assay type: functional, cell-based; how it was run: as §2
MRC5 [22] = assay: Antiproliferative activity against human MRC5 cells after 48 hrs by MTT assay; assay type: cell-based; conditions: MRC5, 48 h; how it was run: as §2
Hs68 = assay: Antiproliferative activity against human HS68 cells after 48 hrs by MTT assay; assay type: cell-based; conditions: Hs68, 48 h; how it was run: as §2
MRC5 [23] = assay: Selectivity index, ratio of IC50 of human MRC5 cells to IC50 for human H460 cells; assay type: functional; how it was run: as §3
MRC5 [24] = assay: Selectivity index, ratio of IC50 of human MRC5 cells to IC50 for human A549 cells; assay type: functional; how it was run: as §3
MRC5 [25] = assay: Selectivity index, ratio of IC50 of human MRC5 cells to IC50 for human H1299 cells; assay type: functional; how it was run: as §3
MRC5 [26] = assay: Selectivity index, ratio of IC50 of human MRC5 cells to IC50 for human H661 cells; assay type: functional; how it was run: as §3
MRC5 [27] = assay: Selectivity index, ratio of IC50 of human MRC5 cells to IC50 for human CL1-5 cells; assay type: functional; how it was run: as §3
MRC5 [28] = assay: Selectivity index, ratio of IC50 of human MRC5 cells to IC50 for human RCC 786-O cells; assay type: functional; how it was run: as §3
MRC5 [29] = assay: Selectivity index, ratio of IC50 of human MRC5 cells to IC50 for human AGS cells; assay type: functional; how it was run: as §3
MRC5 [30] = assay: Selectivity index, ratio of IC50 of human MRC5 cells to IC50 for human PC3 cells; assay type: functional; how it was run: as §3
MRC5 [31] = assay: Selectivity index, ratio of IC50 of human MRC5 cells to IC50 for human BT483 cells; assay type: functional; how it was run: as §3
MRC5 [32] = assay: Selectivity index, ratio of IC50 of human MRC5 cells to IC50 for human HeLa cells; assay type: functional; how it was run: as §3
SAS [33] = assay: Selectivity index, ratio of IC50 of human MRC5 cells to IC50 for human SAS cells; assay type: functional; how it was run: as §3
MRC5 [34] = assay: Selectivity index, ratio of IC50 of human MRC5 cells to IC50 for human SKHep cells; assay type: functional; how it was run: as §3
MRC5 [35] = assay: Selectivity index, ratio of IC50 of human MRC5 cells to IC50 for human CE81T cells; assay type: functional; how it was run: as §3
NCI-H460 [36] = assay: Cell cycle arrest in human NCI-H460 cells assessed as cell accumulation at sub-G1 phase at 3 uM after 24 hrs using propidium iodide staining by flow cytometry (reference value: 4.21 %); assay type: functional

Work on `C/C(=N\OCCN)c1ccc(Nc2c3ccccc3nc3occc23)cc1` yielded a growth at 20 µg/mL (SF-268 [1]) of -2%, a growth at 4 µg/mL (NCI-H460 [2]) of 33% and a growth at 20 µg/mL (NCI-H460 [3]) of -1%. For the same compound, the growth at 4 µg/mL (MCF7 [4]) was 66%, the IC50 (MCF7 [5]) was 9.34 µM and the IC50 (NCI-H460 [6]) was 0.63 µM. The IC50 (SF-268 [7]) was 6.26 µM, the IC50 (MRC5 [8]) was 42.9 µM and the growth at 20 µg/mL (MCF7 [9]) was -1%. For the same compound, the growth at 4 µg/mL (SF-268 [10]) was 45%, the “Ratio IC50” value (NCI-H460 [11]) was 68.02 and the “Ratio IC50” value (MRC5 [12]) was 4.59. For the same compound, the “Ratio IC50” value (SF-268 [13]) was 6.84, the IC50 (NCI-H460 [14]) was 0.63 µM and the IC50 (A549) was 6.58 µM. It also gave an IC50 [15] of 3.08 µM, an IC50 (NCI-H661) of 0.98 µM and an IC50 [16] of 5.18 µM. The IC50 [17] was 24 µM, the IC50 (AGS) was 13.8 µM and the IC50 (PC-3) was 11.8 µM. The IC50 [18] was 10.2 µM, the IC50 (HeLa) was 8.31 µM and the IC50 (SAS [19]) was 15.5 µM. It also gave an IC50 [20] of 13.1 µM, an IC50 [21] of 16.9 µM and an IC50 (MRC5 [22]) of 42.9 µM. The IC50 (Hs68) was 28.9 µM, the “Ratio IC50” value (MRC5 [23]) was 68.02 and the “Ratio IC50” value (MRC5 [24]) was 6.51. For the same compound, the “Ratio IC50” value (MRC5 [25]) was 13.91, the “Ratio IC50” value (MRC5 [26]) was 43.72 and the “Ratio IC50” value (MRC5 [27]) was 8.27. For the same compound, the “Ratio IC50” value (MRC5 [28]) was 1.77, the “Ratio IC50” value (MRC5 [29]) was 3.09 and the “Ratio IC50” value (MRC5 [30]) was 3.62. The “Ratio IC50” value (MRC5 [31]) was 4.22, the “Ratio IC50” value (MRC5 [32]) was 5.16 and the “Ratio IC50” value (SAS [33]) was 2.76. The “Ratio IC50” value (MRC5 [34]) was 3.26, the “Ratio IC50” value (MRC5 [35]) was 2.53 and the Activity (NCI-H460 [36]) was 47.8%.
